Reference: ChEMBL document CHEMBL1146380, “Synthesis, antimicrobial activity, and QSAR studies of furan-3-carboxamides” (2007)
Converted amounts (≈) assume the structure as drawn. The source made the active and inactive calls. No cut-off for these calls is given here.

Key:
Candida albicans = test: Antimicrobial activity against Candida albicans ATCC 44373 by broth microdilution method; type: functional
Procedure, shortened: (§1)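 Yeasts grown on potato dextrose agar. Inoculum was standardized by McFarland turbidity as for bacteria, into RPMI 1640 broth (M27-A2). DMSO-dissolved compound was tested in twofold dilutions from 320 to 1.25 at 35 °C for 24 h, in duplicate. MIC was the lowest concentration completely inhibiting visible growth. Fungicidal concentration was read by subculturing 20 µL from clear wells on Sabouraud dextrose agar at 35 °C.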

Candida dubliniensis = test: Antimicrobial activity against Candida dubliniensis CBS 7987 by broth microdilution method; type: functional; procedure, shortened: as §1
Nakaseomyces glabratus = test: Antimicrobial activity against Candida glabrata […] by broth microdilution method; type: functional; procedure, shortened: as §1
[1] = test system: Cryptococcus deneoformans; test: Antimicrobial activity against Cryptococcus neoformans var.neoformans serotype D ATCC 28952 by broth microdilution method; type: functional
Procedure, shortened: (§2)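 Organism grown on potato dextrose agar, with turbidity-standardized inoculum in RPMI 1640 broth (M27-A2). DMSO-dissolved compound was tested in twofold dilutions from 320 to 1.25 at 35 °C, incubated up to 72 h, in duplicate. MIC was the lowest concentration with no visible growth. Cidal concentration was read by subculturing 20 µL from clear wells on Sabouraud dextrose agar, incubated for the same period.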

Saccharomyces cerevisiae = test: Antimicrobial activity against Saccharomyces cerevisiae ATCC 2601 by broth microdilution method; type: functional; procedure, shortened: as §2
Staphylococcus aureus = test: Antimicrobial activity against Staphylococcus aureus ATCC 25923 by broth microdilution method; type: functional; conditions: for MBC: read-out: MFC
Procedure, shortened: (§3)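 Bacteria grown overnight on Mueller–Hinton agar. Colonies were suspended in saline to McFarland turbidity (about 10^8 cfu/mL), diluted 1:100 in saline, then 1:20 in Mueller–Hinton broth, giving 5 · 10^4 cfu/mL per well. DMSO-dissolved compound was tested in twofold dilutions from 320 to 1.25 at 35 °C for 24 h. MIC was the lowest concentration with no visible turbidity (M7-A4). Bactericidal concentration was read by subculturing clear wells on Mueller–Hinton agar.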

Klebsiella pneumoniae = test: Antimicrobial activity against Klebsiella pneumoniae ATCC 1003 by broth microdilution method; type: functional; procedure, shortened: as §3
Escherichia coli = test: Antimicrobial activity against Escherichia coli ATCC 25922 by broth microdilution method; type: functional; procedure, shortened: as §3
[2] = (§4) Antimicrobial activity against Salmonella setubal ATCC 19196 by broth microdilution method; type: functional, Salmonella enterica subsp. enterica serovar Setubal; conditions: Salmonella enterica; procedure, shortened: as §3
[3] = test system: Salmonella enterica subsp. enterica serovar Setubal; test: as §4; type: functional; procedure, shortened: as §3
Prototheca zopfii = test: Antimicrobial activity against Prototheca zopfii by broth microdilution method; type: functional; procedure, shortened: as §2
Pseudomonas aeruginosa = test: Antimicrobial activity against Pseudomonas aeruginosa ATCC 27853 by broth microdilution method; type: functional; procedure, shortened: as §3
Rhizopus arrhizus = test: Antimicrobial activity against Rhizopus oryzae isolate by broth microdilution method; type: functional
Sporothrix schenckii = test: Antimicrobial activity against Sporothrix schenckii ATCC 1146 by broth microdilution method; type: functional
Fusarium solani = test: Antimicrobial activity against Fusarium solani isolate by broth microdilution method; type: functional
Aspergillus fumigatus = test: Antimicrobial activity against Aspergillus fumigatus isolate by broth microdilution method; type: functional
Aspergillus flavus = test: Antimicrobial activity against Aspergillus flavus isolate by broth microdilution method; type: functional
Aspergillus niger = test: Antimicrobial activity against Aspergillus niger isolate by broth microdilution method; type: functional
Aspergillus terreus = test: Antimicrobial activity against Aspergillus terreus isolate by broth microdilution method; type: functional
Scedosporium boydii = test: Antimicrobial activity against Pseudallescheria boydii isolate by broth microdilution method; type: functional

| SMILES | MFC (Candida dubliniensis) | MIC (Candida dubliniensis) | MFC [1] | MIC [1] | MIC (Staphylococcus aureus) | MIC (Klebsiella pneumoniae) | Activity (Escherichia coli) | MIC (Escherichia coli) | MIC [2] | Activity [3] | MFC (Prototheca zopfii) | MIC (Prototheca zopfii) | MIC (Pseudomonas aeruginosa) | MIC (Rhizopus arrhizus) | MFC (Sporothrix schenckii) | MIC (Sporothrix schenckii) | MIC (Fusarium solani) | MIC (Aspergillus fumigatus) | MIC (Aspergillus niger) | MFC (Scedosporium boydii) | further results |
| --- | --- | --- | --- | --- | --- | --- | --- | --- | --- | --- | --- | --- | --- | --- | --- | --- | --- | --- | --- | --- | --- |
| O=C(NNc1ccccc1)c1ccoc1 | 320 µg/mL (≈ 1580 µM) | 320 µg/mL (≈ 1580 µM) | 160 µg/mL (≈ 791 µM) | 160 µg/mL (≈ 791 µM) | 320 µg/mL (≈ 1580 µM) | 320 µg/mL (≈ 1580 µM) | inactive | 320 µg/mL (≈ 1580 µM) | 320 µg/mL (≈ 1580 µM) | inactive | 320 µg/mL (≈ 1580 µM) | 160 µg/mL (≈ 791 µM) | 320 µg/mL (≈ 1580 µM) | 320 µg/mL (≈ 1580 µM) | 320 µg/mL (≈ 1580 µM) | 10 µg/mL (≈ 49.5 µM) | 2.5 µg/mL (≈ 12.4 µM) | 20 µg/mL (≈ 98.9 µM) | 20 µg/mL (≈ 98.9 µM) | 320 µg/mL (≈ 1580 µM) | MFC (Candida albicans): 320 µg/mL (≈ 1580 µM); MIC (Candida albicans): 320 µg/mL (≈ 1580 µM); Activity (Nakaseomyces glabratus): inactive; MIC (Nakaseomyces glabratus): 320 µg/mL (≈ 1580 µM); MFC (Saccharomyces cerevisiae): 320 µg/mL (≈ 1580 µM); MIC (Saccharomyces cerevisiae): 320 µg/mL (≈ 1580 µM); Activity (Staphylococcus aureus): inactive; Activity (Klebsiella pneumoniae): inactive; Activity (Pseudomonas aeruginosa): inactive; MFC (Rhizopus arrhizus): 320 µg/mL (≈ 1580 µM); MFC (Fusarium solani): 2.5 µg/mL (≈ 12.4 µM); MFC (Aspergillus fumigatus): 20 µg/mL (≈ 98.9 µM); MFC (Aspergillus flavus): 20 µg/mL (≈ 98.9 µM); MIC (Aspergillus flavus): 10 µg/mL (≈ 49.5 µM); MFC (Aspergillus niger): 40 µg/mL (≈ 198 µM); MFC (Aspergillus terreus): 40 µg/mL (≈ 198 µM); MIC (Aspergillus terreus): 40 µg/mL (≈ 198 µM); MIC (Scedosporium boydii): 10 µg/mL (≈ 49.5 µM) |
| O=C(Nc1nc[nH]n1)c1ccoc1 | 80 µg/mL (≈ 449 µM) | 40 µg/mL (≈ 225 µM) | 80 µg/mL (≈ 449 µM) | 20 µg/mL (≈ 112 µM) | 160 µg/mL (≈ 898 µM) | 320 µg/mL (≈ 1800 µM) | inactive | 320 µg/mL (≈ 1800 µM) | 320 µg/mL (≈ 1800 µM) | inactive | 160 µg/mL (≈ 898 µM) | 160 µg/mL (≈ 898 µM) | 160 µg/mL (≈ 898 µM) | 320 µg/mL (≈ 1800 µM) | 320 µg/mL (≈ 1800 µM) | 160 µg/mL (≈ 898 µM) | 320 µg/mL (≈ 1800 µM) | 320 µg/mL (≈ 1800 µM) | 320 µg/mL (≈ 1800 µM) | 320 µg/mL (≈ 1800 µM) | MFC (Candida albicans): 80 µg/mL (≈ 449 µM); MIC (Candida albicans): 80 µg/mL (≈ 449 µM); MFC (Nakaseomyces glabratus): 80 µg/mL (≈ 449 µM); MIC (Nakaseomyces glabratus): 80 µg/mL (≈ 449 µM); MFC (Saccharomyces cerevisiae): 320 µg/mL (≈ 1800 µM); MIC (Saccharomyces cerevisiae): 160 µg/mL (≈ 898 µM); MBC (Staphylococcus aureus): 160 µg/mL (≈ 898 µM); MBC (Klebsiella pneumoniae; read-out: MFC): 320 µg/mL (≈ 1800 µM); MBC (Pseudomonas aeruginosa): 320 µg/mL (≈ 1800 µM); Activity (Rhizopus arrhizus): inactive; Activity (Fusarium solani): inactive; Activity (Aspergillus fumigatus): inactive; Activity (Aspergillus flavus): inactive; Activity (Aspergillus terreus): inactive; MIC (Scedosporium boydii): 320 µg/mL (≈ 1800 µM) |
| O=C(NCc1ccncc1)c1ccoc1 | 320 µg/mL (≈ 1580 µM) | 320 µg/mL (≈ 1580 µM) | 320 µg/mL (≈ 1580 µM) | 320 µg/mL (≈ 1580 µM) | 80 µg/mL (≈ 396 µM) | 320 µg/mL (≈ 1580 µM) | inactive | 320 µg/mL (≈ 1580 µM) | 320 µg/mL (≈ 1580 µM) | inactive | 160 µg/mL (≈ 791 µM) | 160 µg/mL (≈ 791 µM) | 320 µg/mL (≈ 1580 µM) | 320 µg/mL (≈ 1580 µM) | 320 µg/mL (≈ 1580 µM) | 320 µg/mL (≈ 1580 µM) | 320 µg/mL (≈ 1580 µM) | 320 µg/mL (≈ 1580 µM) | 320 µg/mL (≈ 1580 µM) | 320 µg/mL (≈ 1580 µM) | Activity (Candida albicans): inactive; Activity (Nakaseomyces glabratus): inactive; Activity (Saccharomyces cerevisiae): inactive; MBC (Staphylococcus aureus): 320 µg/mL (≈ 1580 µM); Activity (Klebsiella pneumoniae): inactive; Activity (Pseudomonas aeruginosa): inactive; MFC (Rhizopus arrhizus): 320 µg/mL (≈ 1580 µM); Activity (Fusarium solani): inactive; Activity (Aspergillus fumigatus): inactive; Activity (Aspergillus flavus): inactive; MFC (Aspergillus niger): 320 µg/mL (≈ 1580 µM); MFC (Aspergillus terreus): 320 µg/mL (≈ 1580 µM); MIC (Aspergillus terreus): 320 µg/mL (≈ 1580 µM); MIC (Scedosporium boydii): 320 µg/mL (≈ 1580 µM) |
